# Test results taken from the RNAGym collection of RNA variant scans (doi:10.1126/science.aae0568).
# Fewer inactive variants are shown than the library holds.
# B1: tRNA (parent)
# chain: GUUCCGUUGGCGUAAUGGUAACGCGUCUCCCUCCUAAGGAGAAGACUGCGGGUUCGAGUCCCGUACGGAACG
# Variants of: B1
# Assay: yeast fitness relative to wild type (ratio to wild type); higher = fitter; tRNA-Arg(CCU), competitive growth, 37 C, YPD
# In short: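 Variants of the tRNA-Arg(CCU) gene were chemically synthesised with a 3% per-site mutation rate across 69 sites and placed at the native genomic locus in Saccharomyces cerevisiae. Six parallel replicates of the pooled strains were competed in YPD at 37°C for 24 hours, and gene amplicons from the start and end populations were read by 100-nucleotide paired-end sequencing. Darwinian fitness relative to wild type was derived from changes in genotype frequencies. Genotypes required ≥ 100 starting reads, and estimates < 0.5 were set to 0.5.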
row,Variant,yeast fitness
1,G6C A37C G58C U59C,≤ 0.5
2,G6A U19G,0.828
3,G6C A14G G39C,≤ 0.5
4,G6C G9C U54C,0.603
5,G6C C11G C61U A70U,≤ 0.5
6,G6C C22A C31G G51A C66U,≤ 0.5
7,G6A U47G U54C,≤ 0.5
8,G6C C30A,0.763
9,G6C C30U,0.784
10,G6C C61U,0.726
11,G6C C61G,0.675
12,G6A U13A G17A G23C A45G,0.602
13,G6C A15U G23C C31G G41C G48C,0.574
14,G6C A45U C60A C61A G63A,≤ 0.5
15,G6C G12A G58C C61U A69C,≤ 0.5
16,G6C C11A C34G C66A,≤ 0.5
17,G6C C49U,0.965
18,G6A U32C G44A C46A G52A C66U,0.567
19,G6C G12A C27U G39C G63A,≤ 0.5
20,G6C C11A C34G A65G,≤ 0.5
21,G6A U59C,0.893
22,G6A U59G,0.912
23,G6A U59A,0.715
24,G6C C46G U54C,≤ 0.5

row,Variant,yeast fitness
1,G6C C30A C34A A43C C62U,≤ 0.5
2,G6C A15C A21C C34U A37U A57U,≤ 0.5
3,G6A U8C G17A G25A C55A,≤ 0.5
4,G6C C33G G41C G56C G58A G63C A65U,≤ 0.5
5,G6C C11G U35A,≤ 0.5
6,G6C A36C,0.53
7,G6C A36G,0.875
8,G6C A36U,0.653
9,G6C G17A C24A U32C,≤ 0.5
10,G6C G12A C27U G39C,0.616
11,G6C C34G G38A U64A,≤ 0.5
12,G6C C66A,0.927
13,G6C C66U,1.01
14,G6C C29G C66U,0.565
15,G6C G12A U47A G51C A65G,≤ 0.5
16,G6C G10A C27A C49U C66U,≤ 0.5
17,G6C C34G G38A,≤ 0.5
18,G6C C31G C46A G63C A65U,≤ 0.5
19,G6C G12A A21G,0.552
20,G6C A70G,0.948
21,G6C A70C,0.938
22,G6C G17A C24A U32C A45C C60A,≤ 0.5
23,G6A U8C C62U,0.604
24,G6A U28A C31G U35A U47A U54A,≤ 0.5

row,Variant,yeast fitness
1,G6C A21G,0.857
2,G6A U32A A45U A69C,0.565
3,G6A U54G G58A,≤ 0.5
4,G6A U13A C30G C61U,0.601
5,G6A U28C,0.898
6,G6A U28A,0.821
7,G6A U28G,0.886
8,G6C C11G C22U A69C,≤ 0.5
9,G6A U19G U53C,≤ 0.5
10,G6C C24A C34U C49G G52C C55U C62G,≤ 0.5
11,G6C C34G A45U G68C,≤ 0.5
12,G6C A14U A36G A40G C46A C62U,≤ 0.5
13,G6A U16G A21G,0.544
14,G6C A40U G56A,≤ 0.5
15,G6C G12A C30G A36U A42C,≤ 0.5
16,G6C A20U,0.812
17,G6C A14G U35G G51A,≤ 0.5
18,G6A U26A G48C,0.557
19,G6C C22U C24G C27U C29A C30U C31G,≤ 0.5
20,G6C A14C A21C A42G A70G,≤ 0.5
21,G6C A20U A36C A40G A43U A57C,≤ 0.5
22,G6C A15C C31U,≤ 0.5
23,G6C A15U G23C C31G G41C G48C G67C,≤ 0.5
24,G6C A37C G51A U53C,≤ 0.5

row,Variant,yeast fitness
1,G6C A37G G44C A57U G68C,≤ 0.5
2,G6C A42U G67A,≤ 0.5
3,G6A U16C C22U A37U C49A C62U,≤ 0.5
4,G6C C55U A70G,0.7
5,G6C G12C U47A,≤ 0.5
6,G6C C11G A20G G48C A57G U59A C60A,≤ 0.5
7,G6C A42G U53C C62U,≤ 0.5
8,G6A U13C G23A A65C,≤ 0.5
9,G6C C60G,0.731
10,G6C C11U C24A,≤ 0.5
11,G6C C11A C22A C29G,≤ 0.5
12,G6A U13A A40G A42G A57C C66U,0.525
13,G6C G9A A21U U28G C34U G63A,≤ 0.5
14,G6C C30U C46A G67C,≤ 0.5
15,G6C C11U U19C G44C G68A,≤ 0.5
16,G6C A37U A43U,0.525
17,G6C C29U C31U U54G A65U G67A,≤ 0.5
18,G6C C24A C46G G52A,0.695
19,G6C C11G A14U A20G C22U G44A C55A,≤ 0.5
20,G6C C22U C24G C27U C29A C30U C31G C49U C66U G67A,≤ 0.5
21,G6C A14C G44C C62G,≤ 0.5
22,G6C A21G G48A A57C G67A,≤ 0.5
23,G6C C22A U28A G51U U53G,≤ 0.5
24,G6C A42G C46A,0.695

row,Variant,yeast fitness
1,G6C A15U A42G A65G,≤ 0.5
2,G6C C46A,0.951
3,G6C C46G,0.823
4,G6A U26C A69U,0.664
5,G6C A45C U47C G68C,≤ 0.5
6,G6A U8C G18C,≤ 0.5
7,G6C C11A C34G,≤ 0.5
8,G6C C11U C34G,≤ 0.5
9,G6C A20C C66G A70U,0.577
10,G6C C33G A36C C49A G56A C60G A70U,≤ 0.5
11,G6C A21G G48A,0.977
12,G6A U19C C24U,0.744
13,G6C A43U G50A A70U,≤ 0.5
14,G6C G17A A36U G58C,≤ 0.5
15,G6A U26A A57C G67A A69U,≤ 0.5
16,G6C A43G C49U C60A C62A,0.691
17,G6C C22A C31G A42G A65C,≤ 0.5
18,G6A U16G A37C A57C C60A,≤ 0.5
19,G6C A45C G48A G51C,≤ 0.5
20,G6C C31U U35A C46G G48A C49U,≤ 0.5
21,G6C C29G C60A,≤ 0.5
22,G6C A14G C46G C62U C66U,≤ 0.5
23,G6C A14C C24U C27G C29A A70G,≤ 0.5
24,G6C A45C C46G C55U,≤ 0.5

row,Variant,yeast fitness
1,G6C C24G A57U,≤ 0.5
2,G6C C29U G44A A65G,≤ 0.5
3,G6C C27G C34A A65C,≤ 0.5
4,G6C G17A C30U A42C,0.63
5,G6C C11U C31G A36G G48C G67C,≤ 0.5
6,G6A U16A A43C G67C,≤ 0.5
7,G6C A40G C61A,≤ 0.5
8,G6C C22A C34A A70C,0.525
9,G6C C29A A40G G51C,0.657
10,G6C C11U U19C C22A U35C A69U,≤ 0.5
11,G6A U8C U19A C30A A45U G58C A69U,≤ 0.5
12,G6A U47C A57C,≤ 0.5
13,G6C A15G C24U C60A,0.554
14,G6A U35C G44A G48C C55G A69U,≤ 0.5
15,G6A U32C A37G C55A A65U G68C,≤ 0.5
16,G6C G10A U16G C24U G50C C55U,≤ 0.5
17,G6C C31A G68C,0.502
18,G6C A37G G68C,0.536
19,G6C A14G A20C G52A U64A G67A,≤ 0.5
20,G6C C46A G63A,0.689
21,G6C G10A G17A A36U G51C A69C,≤ 0.5
22,G6C G17A A40U,≤ 0.5
23,G6C A37U C49U G56A A69U,≤ 0.5
24,G6C C27A G44A,0.629

row,Variant,yeast fitness
1,G6C G10A C27A,0.586
2,G6C C11G A15C G25C C27G C30G G38C A70C,≤ 0.5
3,G6C A15U U26A A57C,0.707
4,G6C A15G A21G G25A A40C C61A A65U,≤ 0.5
5,G6C A20C A40G A42U G58A G63A G67A,0.519
6,G6C C11U C34G U47G,≤ 0.5
7,G6C C31U U53C C62U,≤ 0.5
8,G6A U26C,0.842
9,G6A U47C,0.878
10,G6A U47A,0.692
11,G6C C27U,0.933
12,G6C C27A,0.84
13,G6C C27G,0.567
14,G6C A20G C61G,≤ 0.5
15,G6C C22A C31G,≤ 0.5
16,G6C G17A C24A U32C A45C,≤ 0.5
17,G6A U13A G58C C60U C66G,≤ 0.5
18,G6C G12A,0.85
19,G6C G12C,0.676
20,G6A U13G A40U,0.502
21,G6C C24G C30G,≤ 0.5
22,G6A U8G A42U C61G,≤ 0.5
23,G6C C46U C60A,0.644
